According to the RNAGym collection of RNA variant scans (doi:10.1126/science.aae0568):
Fewer inactive variants are shown than the library holds.

B1: tRNA (parent)
chain: GUUCCGUUGGCGUAAUGGUAACGCGUCUCCCUCCUAAGGAGAAGACUGCGGGUUCGAGUCCCGUACGGAACG

Variants of: B1
Assay: yeast fitness relative to wild type (ratio to wild type); higher = fitter; tRNA-Arg(CCU), competitive growth, 37 C, YPD
In short: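 Start and end populations of a pooled competition were compared by 100-nucleotide paired-end sequencing of gene amplicons. The Saccharomyces cerevisiae strains carried tRNA-Arg(CCU) gene variants at the native genomic locus, synthesised with a 3% per-site mutation rate at 69 sites, and competed in YPD at 37°C for 24 hours in six parallel replicates. Darwinian fitness relative to wild type was based on the change in genotype frequencies. Genotypes required ≥ 100 starting reads, and estimates < 0.5 were set to 0.5.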

| Variant | yeast fitness |
| --- | --- |
| GUUCAGUUGGCGUAAUGGUUACGCGUCUCCCUCCUAAGGAGAAGACUGCGGGUUUGAGUCUCGUGCGGAACG [C5A A20U C55U C61U A65G] | ≤ 0.5 |
| GUUCAGUUGGCGUAAUGGUAACGCGUCUCCCUCCUAAGGAGUAGACUGCGGGUUCGAGUCCCGUACAGAACG [C5A A42U G67A] | ≤ 0.5 |
| GUUCAGUUGGCGUAAUGGUAACGCGUCUCCCUCCUAAGGUCAAGACUGCGGGUUCGAGUCCCGUACGGAACG [C5A A40U G41C] | 0.614 |
| GUUCAGUUGGCGUAAUGGUAACGCGUCUCCCUCCUAAGGUGAAGACUGCGGGUUCGAGUCCCGUACAGAACG [C5A A40U G67A] | 0.659 |
| GUUCAGUUGGCGUAAUGGUAACGCGUCUCCCUCCUAAGGAGUAGACUGCGGGUUCGAAUCCCGUACGGAACG [C5A A42U G58A] | 0.614 |
| GUUCAGUUGGCGUAAUGGUAACGCGUCUCCCUCCUAAGGAGAAGACUGCGGGUUCGGGUCCCGUAUGGAACG [C5A A57G C66U] | ≤ 0.5 |
| GUUCAGUUGGCGUAAUGGUAACGCGUCUCCCUCCUGAGGAGAAGAAUGCGGGUUCGAGUCCCGUACGGAACG [C5A A36G C46A] | 0.562 |
| GUUCAGUUGGCGUAAUGGUAACGCGUCUCCCUCCUACGGAGAAGACUGAGGGUUCGAGUCCCGUACGGAACG [C5A A37C C49A] | ≤ 0.5 |
| GUUCAGUUGGCGUAAUGGUAACGCGUCUCCCUCCUAAGGAGAAGACUGCGGGUUCGAGUCCCGUCCGGACCG [C5A A65C A70C] | 0.675 |
| GUUCAGUUGGCGUAAUGGUACCGCGUCUCCCUCCUAAGGAGAUGAGUGCGGGUUCGAGUCGCGUACGGAACG [C5A A21C A43U C46G C61G] | ≤ 0.5 |
| GUUCAGUUGGCGUAAUGGUAACGCGUCUCCCUCCUAAGGCGAAGACUGCGGGUUCGAGUCCCGUACGGUACG [C5A A40C A69U] | 0.539 |
| GUUCAGUUGGCGUAAUGGUAACGCGUCUCCCUCCUAAGGAGACGACUGCGGGUUCGAGUCCCGUACGGUCCG [C5A A43C A69U A70C] | 0.769 |
| GUUCAGUUGGCGUAAUGGUAACGCGUCUCCCUCCUAAGGAGAAGACUGCGGGUUCGAGUCCCGUACGGGACG [C5A A69G] | 0.908 |
| GUUCAGUUGGCGUAAUGGUAACGCGUCUCCCUCCUCAGGAGAAGAGUGCGGGUUCGAGUCCCGUACGGAACG [C5A A36C C46G] | 0.532 |
| GUUCAGUUGGCGUAAUGGUAUCGCGUCUCCCUCCUAAGGAGAAGACUGCGGGUUAGAGUCCCGUAUGGAACG [C5A A21U C55A C66U] | ≤ 0.5 |
| GUUCAGUUGGCGUAAUGGUAGCGCGUCUCCAUCCUAAGGAGAAGACUGCGGGUUCGAGUCCCGUACGGAACG [C5A A21G C31A] | 0.642 |
| GUUCAGUUGGCGUAAUGGUAACGCGUCUCCCUCCUACGGCGAAGUCUGCGGGUUCGCGUCCCGUACGGAUCG [C5A A37C A40C A45U A57C A70U] | ≤ 0.5 |
| GUUCAGUUGGAGUAAUGGUAACGCGUCUCCCUCCUAAGGAGUAGACUGCGGGAUCGCGUCCCGUGCGGAACG [C5A C11A A42U U53A A57C A65G] | ≤ 0.5 |
| GUUCAGUUGGCGUAAUGGUAACGCGUCUCCCUCCUAAGGUGAAGACUGCGGGUUCGAGUCCCGUUCGGAACG [C5A A40U A65U] | 0.636 |

| Variant | yeast fitness |
| --- | --- |
| GUUCAGUUGGCGUAAUGGUAUCGCGUCUCCCUCCUAAGGAGAAGACUGCAGGUUCGAGUCCCGUACGGAACG [C5A A21U G50A] | ≤ 0.5 |
| GUUCAGUUGGCGUAAUGGUAACGCGUCUCCCUCCUAAGGAGAGGACUGCGGGUUCGAGUCCCGUACGGAACG [C5A A43G] | 0.903 |
| GUUCAGUUGGCGUAAUGGUAACGCGUCUCCCUCCUAAGGAGACGACUGCGGGUUCGAGUCCCGUACGGAACG [C5A A43C] | 0.987 |
| GUUCAGUUGGCGUAAUGGUAACGCGUCUCCCUCCUAAGGAGAUGACUGCGGGUUCGAGUCCCGUACGGAACG [C5A A43U] | 0.783 |
| GUUCAGUUGGCGUAAUGGUACCGCGUAUCCCUCCUAAGGAGAAGACUGCGGGUUCGAGUCCCGUACGGAACG [C5A A21C C27A] | 0.568 |
| GUUCAGUUGGCGUAAUGGUAACGCGUCUCCCUCCUGAGGAGAAGACUGCGGGUUCGAGUCCCGUACGGAACG [C5A A36G] | 0.886 |
| GUUCAGUUGGCGUAAUGGUAACGCGUCUCCCUCCUAUGGAGAAGACUGCGGGUUCGGGUCCCCUACGGAACG [C5A A37U A57G G63C] | 0.733 |
| GUUCAGUUGGCGUAAUGGUAUCGCGUCUCCCACCUAAGGAGAAGACUGCAGGUUCGAGUGCCGUACGGAACG [C5A A21U U32A G50A C60G] | ≤ 0.5 |
| GUUCAGUUGGCGUAAUGGUACCGCGUCUCCCUCCUAAGGAGAUGAGUGCUGGUUCGAGUCGCGUACGGAACG [C5A A21C A43U C46G G50U C61G] | ≤ 0.5 |
| GUUCAGUUGGCGUAAUGGUAACGCGUCUCCCUCCUAAGGGGAAGACUGCGGGUUCGAGUCCCGUGCGGAACG [C5A A40G A65G] | 0.605 |
| GUUCAGUUGGCGUAAUGGUAACGCGUCUCCCUCCUAAGGAGAAGACUGCGGGUUCGAGUCCCGUUCGGAACG [C5A A65U] | 0.723 |
| GUUCAGUUGGCGUAAUGGUAACGCGUCUCCCUCCUAGGGAGAAGACUGCGCGUUCGAGUCGCGUACGGAACG [C5A A37G G51C C61G] | ≤ 0.5 |
| GUUCAGUUGGCGUAAUGGUUACGCGUCUCCGUCCUAAGGAGAAGACUGCGGGUUCGAAUCCUGUACGGCACG [C5A A20U C31G G58A C62U A69C] | ≤ 0.5 |
| GUUCAGUUGGCGUAAUGGUACCGCGUCUCGCUCUUAAGGAGAAGACUGCGGGUUCGACUCCCGUACGGAACG [C5A A21C C30G C34U G58C] | ≤ 0.5 |
| GUUCAGUUGGCGUAAUGGUACCGCGUCUCGCUCCUAAGGAGAAGACUGCGGGUUGGAGUCCCGUACGGAGCG [C5A A21C C30G C55G A70G] | ≤ 0.5 |
| GUUCAGUUGGAGUAAUCGUAACGCGUCUCCCUCCUAAGGAGAUGACUGCGGGUUCGAGACCCGUACGGAACG [C5A C11A G17C A43U U59A] | ≤ 0.5 |
| GUUCAGUUGGCGUAAUGGUAACGCGUCUCCCUCCUAAGGAGGAGACUGGGGGUCCGAGUCCCCUACGGAUCG [C5A A42G C49G U54C G63C A70U] | ≤ 0.5 |
| GUUCAGUUGGCGUAAUGGUAACGCGUCUCCCUCCUAAGGCAAAGAUUGCGGCUUCGAGUCCCGUACGGAACG [C5A A40C G41A C46U G52C] | ≤ 0.5 |
| GUUCAGUUGGCGUAAUGGUUACGCGUCUCCGUCCUAAGGAGAAGACUGCGGGUUCGAGUCUCGUACGGAACG [C5A A20U C31G C61U] | ≤ 0.5 |
